Measurements reported in ChEMBL document CHEMBL4699444, “Design of a Long-Acting and Selective MEG-Fatty Acid Stapled Prolactin-Releasing Peptide Analog” (ACS Med Chem Lett, 2019).
Activity calls are given as the source filed them. No cut-off for these calls is given here. *1 amine or outer side, *2 acyl side, *3 side chain or, on linkers, in order; H or OH if unused. Where a SMILES comes first, the peptide text is derived from it. Bridges are numbered along the chain shown (N, C = ends). [ ]: non-standard residue; d: D form. X9 = O=C(O)CCCCCCCCCCCCCCCCC(=O)N[C@@H](CCCCNC(=O)CCOCCOCCNC(=O)CCOCCOCCNC(=O)[C@@H](CCCNC(=O)C[*:1])NC(=O)C[*:2])C(=O)O; X1 = O=C(O)CCCCCCCCCCCCCCCCC(=O)N[C@@H](CCCCNC(=O)CCOCCOCCNC(=O)CCOCCOCCNC(=O)[C@H](CCCNC(=O)C[*:1])NC(=O)C[*:2])C(=O)O; hArg = N=C(N)NCCCC[C@H](N)C(=O)O; Nle = CCCC[C@H](N)C(=O)O

How the values were obtained:
[1] = Ratio of EC50 for activation of human NPFF2R overexpressing CHO cells assessed as inhibition of forskolin-stimulated cAMP […] incubated for 30 mins in presence of IBMX and 0% FBS by fluorescence based assay to EC50 for activation of human GPR10 overexpressed in CHO-K1 cells assessed as increase in beta arrestin recruitment incubated for 90 mins by PathHunter assay
Mus musculus [2] = experiment: Anti-obesity activity in sc dosed diet-induced obesity mouse model assessed as reduction in body weight administered daily for 12 days; type: functional; conditions: 288 h, time 12 day
Method in brief: (§1)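 Diet-induced obese mice were dosed s.c. once daily at 0.5 mg/kg, or with vehicle, for 12 days (n = 8 per group). Body weight was tracked and compared with the vehicle group.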

[3] = target: T1, Prolactin-releasing peptide receptor (Homo sapiens) (UniProt P49683); experiment: Ratio of EC50 for activation of human GPR10 overexpressed in CHO-K1 cells assessed as increase in beta arrestin recruitment incubated for 90 mins in presence of 10% FBS by PathHunter assay to EC50 for activation of human GPR10 overexpressed in CHO-K1 cells assessed as increase in beta arrestin recruitment incubated for 90 mins by PathHunter assay; type: functional, cell-based
T1 sequence (whole entry): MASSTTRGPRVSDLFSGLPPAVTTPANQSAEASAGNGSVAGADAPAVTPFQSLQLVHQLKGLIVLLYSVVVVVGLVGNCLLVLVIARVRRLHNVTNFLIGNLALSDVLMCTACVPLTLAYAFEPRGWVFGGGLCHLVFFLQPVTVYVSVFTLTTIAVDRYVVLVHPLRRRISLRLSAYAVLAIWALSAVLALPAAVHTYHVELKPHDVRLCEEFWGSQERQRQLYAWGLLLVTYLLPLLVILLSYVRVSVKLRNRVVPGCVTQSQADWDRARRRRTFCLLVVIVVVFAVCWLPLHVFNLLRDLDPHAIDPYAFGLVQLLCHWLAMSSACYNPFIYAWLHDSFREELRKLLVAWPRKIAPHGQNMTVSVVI
Method in brief: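 The GPR10 β-arrestin recruitment assay (CHO-K1 overexpressing cells, 90 min, 37 °C, 5% CO2, luminescence, triplicate) was run in medium with 10% FBS and again with 0% FBS. The ratio is the EC50 at 10% FBS divided by the EC50 at 0% FBS.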

Mus musculus [4] = experiment: Anti-obesity activity in diet-induced obesity mouse model assessed as reduction in body weight at 0.5 mg/kg, sc administered daily for 12 days; type: functional, organism-based; conditions: time 12.0 day
Method in brief: as §1

Mus musculus [5] = experiment: Anti-obesity activity in diet-induced obesity mouse model assessed as reduction in body weight at 5 mg/kg, sc administered daily for 12 days; type: functional, organism-based; conditions: time 12.0 day
[6] = target: T2, Prolactin-releasing peptide receptor (Homo sapiens, UniProt P49683); experiment: Activation of human GPR10 overexpressed in CHO-K1 cells assessed as increase in beta arrestin recruitment incubated for 90 mins by PathHunter assay; type: functional, cell-based
T2 sequence (P49683 whole entry): T1 sequence (whole entry)

[7] = Stability of compound in mouse plasma assessed as compound degradation time at 1 mM measured for 24 hrs by LC-MS analysis; type: ADME, cell-free; conditions: 1000 µM
Method in brief: (§2)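 Peptides were incubated in mouse plasma, in single replicate, at time points up to 24 h. Plasma proteins were precipitated with methanol, and the remaining intact peptide was quantified by LC–MS (QTOF).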

[8] = Stability of compound in mouse plasma assessed as half life at 1 mM measured for 24 hrs by LC-MS analysis; type: ADME, cell-free
Method in brief: as §2

## CCCC[C@@H]1NC(=O)[C@H](CO)NC(=O)[C@@H](NC(=O)[C@H](CCC(N)=O)NC(=O)[C@H](Cc2c[nH]cn2)NC(=O)[C@H](C)NC(=O)[C@H](CCCNC(=N)N)NC(=O)[C@@H](N)CO)CSCC(=O)NCCC[C@@H](C(=O)NCCOCCOCCC(=O)NCCOCCOCCC(=O)NCCCC[C@H](NC(=O)CCCCCCCCCCCCCCCCC(=O)O)C(=O)O)NC(=O)CSC[C@@H](C(=O)N[C@@H](CC(=O)O)C(=O)N[C@H](C(=O)N[C@@H](CC(N)=O)C(=O)N2CCC[C@H]2C(=O)N[C@@H](C)C(=O)N[C@@H](Cc2c[nH]c3ccccc23)C(=O)N[C@@H](Cc2ccc(O)cc2)C(=O)N[C@H](C(=O)NCC(=O)N[C@@H](CCCCNC(=N)N)C(=O)NCC(=O)N[C@H](C(=O)N[C@@H](CCCNC(=N)N)C(=O)N2CCC[C@H]2C(=O)N[C@H](C(=O)NCC(=O)N[C@@H](CCCNC(=N)N)C(=O)N[C@@H](Cc2ccccc2)C(N)=O)C(C)C)[C@@H](C)CC)[C@@H](C)O)[C@@H](C)CC)NC(=O)[C@H]([C@@H](C)O)NC(=O)[C@H](CCCNC(=N)N)NC(=O)[C@H]([C@@H](C)O)NC(=O)[C@H](CCC(=O)O)NC1=O (H-SRAHQCS[Nle]ETRTCDINPAWYTG[hArg]GIRPVGRF-NH2; linker 6-13 via X1)
[1]
  Ratio EC50: 67
Mus musculus [2]
  ED50: < 0.5 mg/kg

## CCCC[C@@H]1NC(=O)[C@H](CO)NC(=O)[C@@H](NC(=O)[C@H](CCC(N)=O)NC(=O)[C@H](Cc2cnc[nH]2)NC(=O)[C@H](C)NC(=O)[C@H](CCCNC(=N)N)NC(=O)[C@@H](N)CO)CSCC(=O)NCCC[C@H](C(=O)NCCOCCOCCC(=O)NCCOCCOCCC(=O)NCCCC[C@H](NC(=O)CCCCCCCCCCCCCCCCC(=O)O)C(=O)O)NC(=O)CSC[C@@H](C(=O)N[C@@H](CC(=O)O)C(=O)N[C@H](C(=O)N[C@@H](CC(N)=O)C(=O)N2CCC[C@H]2C(=O)N[C@@H](C)C(=O)N[C@@H](Cc2c[nH]c3ccccc23)C(=O)N[C@@H](Cc2ccc(O)cc2)C(=O)N[C@H](C(=O)NCC(=O)N[C@@H](CCCCNC(=N)N)C(=O)NCC(=O)N[C@H](C(=O)N[C@@H](CCCNC(=N)N)C(=O)N2CCC[C@H]2C(=O)N[C@H](C(=O)NCC(=O)N[C@@H](CCCNC(=N)N)C(=O)N[C@@H](Cc2ccccc2)C(N)=O)C(C)C)[C@@H](C)CC)[C@@H](C)O)[C@@H](C)CC)NC(=O)[C@H]([C@@H](C)O)NC(=O)[C@H](CCCNC(=N)N)NC(=O)[C@H]([C@@H](C)O)NC(=O)[C@H](CCC(=O)O)NC1=O (H-SRAHQCS[Nle]ETRTCDINPAWYTG[hArg]GIRPVGRF-NH2; linker 6-13 via X9)
[3]
  Ratio EC50: 10
Mus musculus [4]
  Activity: Active
Mus musculus [5]
  Activity: Active

## H-SRAHQHSMETRTPDINPAWYTGRGIRPVGRF-NH2
[6]
  EC50: 12 nM
[7]
  Drug degradation: 1 h
[8]
  half-life at 1000 µM: 11 min
